These results are taken from ChEMBL document CHEMBL1138994, “Probing structure/affinity relationships for the Plasmodium falciparum hexose transporter with glucose derivatives” (Bioorg Med Chem Lett, 2006).

Calls of active or inactive are those of the source. The rule behind the calls is not given here.

One assay addresses T1, Hexose transporter 1 (Plasmodium falciparum, UniProt O97467).
T1 sequence (O97467 whole entry): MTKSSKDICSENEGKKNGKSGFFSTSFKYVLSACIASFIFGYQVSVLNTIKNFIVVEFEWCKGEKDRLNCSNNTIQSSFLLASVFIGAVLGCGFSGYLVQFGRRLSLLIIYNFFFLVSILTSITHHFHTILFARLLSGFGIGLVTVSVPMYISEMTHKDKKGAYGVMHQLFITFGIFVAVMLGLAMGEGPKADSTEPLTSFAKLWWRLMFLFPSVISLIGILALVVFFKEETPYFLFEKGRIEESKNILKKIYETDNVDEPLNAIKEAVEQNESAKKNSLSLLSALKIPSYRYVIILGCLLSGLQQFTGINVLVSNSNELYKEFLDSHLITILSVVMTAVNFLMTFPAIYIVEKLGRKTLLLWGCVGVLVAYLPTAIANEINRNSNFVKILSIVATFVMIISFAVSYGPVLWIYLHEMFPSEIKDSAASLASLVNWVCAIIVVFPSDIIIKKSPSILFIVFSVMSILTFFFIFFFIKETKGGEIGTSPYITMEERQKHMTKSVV
Kind of assay: Inhibition of D-glucose uptake mediated by PfHT expressed in Xenopus oocytes. It is filed as functional, cell-based, Oocyte. The gist of the method:
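Oocyte-expressed PfHT assay; values are means of three experiments with standard error of the mean, or two individual experiments where marked.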

Assay [1] concerns the target T2, Solute carrier family 2, facilitated glucose transporter member 1 (Homo sapiens) (UniProt P11166).
T2 sequence (whole entry): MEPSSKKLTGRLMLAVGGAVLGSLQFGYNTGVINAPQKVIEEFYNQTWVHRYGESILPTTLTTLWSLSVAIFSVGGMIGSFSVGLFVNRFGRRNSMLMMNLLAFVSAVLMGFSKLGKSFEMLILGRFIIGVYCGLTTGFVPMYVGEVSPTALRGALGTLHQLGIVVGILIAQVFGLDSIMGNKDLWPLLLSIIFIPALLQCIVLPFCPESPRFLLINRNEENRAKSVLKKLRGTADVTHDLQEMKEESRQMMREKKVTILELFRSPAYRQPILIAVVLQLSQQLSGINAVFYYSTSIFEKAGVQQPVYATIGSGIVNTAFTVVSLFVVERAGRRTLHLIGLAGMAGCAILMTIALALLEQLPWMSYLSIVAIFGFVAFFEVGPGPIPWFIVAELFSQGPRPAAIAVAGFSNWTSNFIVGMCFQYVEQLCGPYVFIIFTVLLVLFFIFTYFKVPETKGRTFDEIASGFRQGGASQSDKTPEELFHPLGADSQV
Kind of assay: Inhibitory activity against GLUT1.

One may read the Ki as the equilibrium dissociation constant of an inhibitor or competing ligand from its target. As for `C=CCCCCCCCOCCO[C@H]1[C@H](O)[C@@H](CO)OC(O)[C@@H]1O` (stereo partly specified), the Ki on Hexose transporter 1 (read-out: Ki) is 590 µM. For the same compound, the inhibition entry in assay [1] was “inactive”.
The corresponding values for `OC[C@H]1OC(O)[C@H](O)[C@@H](OCCCCCCCC(F)(F)C(F)(F)C(F)(F)C(F)(F)C(F)(F)C(F)(F)F)[C@@H]1O` (stereo partly specified) are 130 µM and “inactive”.
The corresponding values for `CCCCCCCCCO[C@H]1[C@H](O)[C@@H](CO)OC(O)[C@@H]1O` (stereo partly specified) are 32 µM and “inactive”.
Taken in the same sequence, the figures for `OC[C@H]1OC(O)[C@H](O)[C@@H](OCCCCCCCCc2ccccc2)[C@@H]1O` (stereo partly specified) were 148 µM and “inactive”.
Turning to `CCCCCCCO[C@H]1[C@H](O)[C@@H](CO)OC(O)[C@@H]1O` (stereo partly specified), the Ki at Hexose transporter 1 (read-out: Ki) is less than 500 µM. Also, the inhibition result in assay [1] is “inactive”.
Consider `CCCCCCCCO[C@H]1[C@H](O)[C@@H](CO)OC(O)[C@@H]1O` (stereo partly specified), for which the Ki on Hexose transporter 1 (read-out: Ki) came to 30 µM. In addition, the inhibition entry in assay [1] was “inactive”.
The corresponding values for `C=CCCCCCCCCCCO[C@H]1[C@H](O)[C@@H](CO)OC(O)[C@@H]1O` (stereo partly specified) are 36 µM and “inactive”.
The corresponding values for `CCCCc1ccc(CCCCCO[C@H]2[C@H](O)[C@@H](CO)OC(O)[C@@H]2O)cc1` (stereo partly specified) are 81 µM and “inactive”.
Taken in the same sequence, the figures for `CCCCCCCCCCCO[C@H]1[C@H](O)[C@@H](CO)OC(O)[C@@H]1O` (stereo partly specified) were 23 µM and “inactive”.
For `C=CCOCCO[C@H]1[C@H](O)[C@@H](CO)OC(O)[C@@H]1O` (stereo partly specified), on Hexose transporter 1 (read-out: Ki), the Ki is greater than 500 µM. Besides, the inhibition entry in assay [1] was “inactive”.
The corresponding values for `CCCCCCCC/C=C/CCCCCCO[C@H]1[C@H](O)[C@@H](CO)OC(O)[C@@H]1O` (stereo partly specified) are greater than 500 µM and “inactive”.
Taken in the same sequence, the figures for `OC[C@H]1OC(O)[C@H](O)[C@@H](OCCCCCc2ccccc2)[C@@H]1O` (stereo partly specified) were 64 µM and “inactive”.
The corresponding values for `C=CCCCCCCCO[C@H]1[C@H](O)[C@@H](CO)OC(O)[C@@H]1O` (stereo partly specified) are 41 µM and “inactive”.
`O=C(NCCCO[C@H]1[C@H](O)[C@@H](CO)OC(O)[C@@H]1O)C(F)(F)C(F)(F)C(F)(F)C(F)(F)C(F)(F)C(F)(F)F` (stereo partly specified): on Hexose transporter 1 (oocyte), the Ki entry is listed as “Not Active”. The inhibition entry in assay [1] is “inactive”.
For `C=CCCCCCCCCCO[C@H]1[C@H](O)[C@@H](CO)OC(O)[C@@H]1O` (stereo partly specified), the Ki at Hexose transporter 1 (read-out: Ki) was 53 µM. Besides, the inhibition entry in assay [1] was “inactive”.
The corresponding values for `CCCCCCCCCCCCO[C@H]1[C@H](O)[C@@H](CO)OC(O)[C@@H]1O` (stereo partly specified) are 30 µM and “inactive”.
Take `C=CCCCCCCCCO[C@H]1[C@H](O)[C@@H](CO)OC(O)[C@@H]1O` (stereo partly specified): at Hexose transporter 1 (read-out: Ki), the Ki was 49 µM. In addition, in assay [1], the inhibition result was “inactive”.
Taken in the same sequence, the figures for `OC[C@H]1OC(O)[C@H](O)[C@@H](OCCCC(F)(F)C(F)(F)C(F)(F)C(F)(F)C(F)(F)C(F)(F)F)[C@@H]1O` (stereo partly specified) were greater than 500 µM and “inactive”.
The corresponding values for `CCCCCCCCCCCCCCCCCCO[C@H]1[C@H](O)[C@@H](CO)OC(O)[C@@H]1O` (stereo partly specified) are greater than 500 µM and “inactive”.
Taken in the same sequence, the figures for `C=CCOCCCCCCCO[C@H]1[C@H](O)[C@@H](CO)OC(O)[C@@H]1O` (stereo partly specified) were greater than 500 µM and “inactive”.
Consider `CCCCCCCCCCO[C@H]1[C@H](O)[C@@H](CO)OC(O)[C@@H]1O` (stereo partly specified), for which the Ki at Hexose transporter 1 (read-out: Ki) was found to be 19 µM. For the same compound, the inhibition entry in assay [1] is “inactive”.
For the compound `C=CCOCCOCCO[C@H]1[C@H](O)[C@@H](CO)OC(O)[C@@H]1O` (stereo partly specified), the Ki entry on Hexose transporter 1 (oocyte) is reported as “Not Active”. Besides, the inhibition entry in assay [1] is “inactive”.
As to `C=CCCCCCCCCCCCCCO[C@H]1[C@H](O)[C@@H](CO)OC(O)[C@@H]1O` (stereo partly specified), at Hexose transporter 1 (read-out: Ki), the Ki was found to be 37 µM. The inhibition result in assay [1] is “inactive”.
The corresponding values for `CCCCCCCCCCCCCCO[C@H]1[C@H](O)[C@@H](CO)OC(O)[C@@H]1O` (stereo partly specified) are greater than 500 µM and “inactive”.
Taken in the same sequence, the figures for `COC(=O)CCCCCCC#CCCCCCCCO[C@H]1[C@H](O)[C@@H](CO)OC(O)[C@@H]1O` (stereo partly specified) were greater than 500 µM and “inactive”.
Turning to `CCCCCCCCCCCCCCCCCCCCO[C@H]1[C@H](O)[C@@H](CO)OC(O)[C@@H]1O` (stereo partly specified), the inhibition result in assay [1] was “inactive”.
